Results collected from several papers.
FLT3: Receptor-type tyrosine-protein kinase FLT3 (FLT3, Homo sapiens, UniProt P36888)
FLT3 D835Y: Receptor-type tyrosine-protein kinase FLT3 (FLT3, Homo sapiens, UniProt P36888, D835Y)

Structure (SMILES)	target	effect on	mode	method	tested at	inhibition [%]
CNC(=O)c1ccccc1Nc1cc(Nc2ccc(N3CCOCC3)cc2OC)ncc1C(F)(F)F	FLT3	enzyme activity	inhibitor	–	0.1 µM	> 50
CN(C)C1CCN(CC#Cc2nn(C3CCCC3)c3nc(NCc4ccccc4)ncc23)C1 (centres unmarked)	FLT3	enzyme activity	inhibitor	FRET	1 µM	24
COc1cccc(Nc2cccc(-c3cnc4cc(-c5cnn(C)c5)ccn34)n2)c1	FLT3	cell-free assay	–	competition with immobilised ligand	8.4 nM	> 65
COc1cc2ncnc(Nc3ccc(Oc4ccccc4)cc3C)c2cc1OC	FLT3	enzyme activity	inhibitor	–	1 µM	79
CNc1cccc2cc(C(=O)Nc3ccc(C(=O)O)cc3)c(=O)[nH]c12	FLT3 D835Y	enzyme activity	inhibitor	–	10 µM	0.73
O=C(CSc1nc2nccnc2c(=O)n1CCc1ccccc1)Nc1nccs1	FLT3	enzyme activity	inhibitor	–	10 µM	13
Cn1cnc(Br)c1C1=CN(c2ncnc3[nH]cnc23)CCS1	FLT3	enzyme activity	inhibitor	radiometric	50 nM	16.8
COc1cc2nccc(Oc3ccc(NC(=O)c4c5n(n(-c6ccc(F)cc6)c4=O)CCCC5)cc3)c2cc1OC	FLT3	enzyme activity	inhibitor	–	0.1 µM	49
Cn1cncc1C1=CN(c2ncnc3[nH]cnc23)CCS1	FLT3	enzyme activity	inhibitor	radiometric	50 nM	22.2
COc1cc2ncnc(Nc3ccc(Oc4ccccc4)c(C)c3C)c2cc1OC	FLT3 D835Y	enzyme activity	inhibitor	–	1 µM	2
CCOc1cc(-c2nncn2C)ccc1Nc1ncc2cc(C)nc(NCC(C)(C)C)c2n1	FLT3	enzyme activity	inhibitor	FRET	1 µM	54
